Results reported in ChEMBL document CHEMBL1129751, “2-Iminopiperidine and other 2-iminoazaheterocycles as potent inhibitors of human nitric oxide synthase isoforms” (J Med Chem, 1996).

Key:
[1] = Selectivity is defined as the ratio of the IC50(hncNOS) to IC50(hiNOS)
In short: (§1)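 Ratio of IC50 for the endothelial or neuronal isoform to IC50 for the inducible isoform. All three recombinant human enzymes were assayed by [3H]arginine-to-[3H]citrulline conversion at 30 µM final L-arginine, 37 °C for 15 min. Both constitutive isoforms had 40 nM calmodulin. Each compound tested at eight concentrations.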

Nitric oxide synthase 1 = Nitric oxide synthase 1 (Homo sapiens, UniProt P29475); test: Inhibitory activity against human Neuronal nitric oxide synthase
Nitric oxide synthase 1, sequence (P29475 whole entry): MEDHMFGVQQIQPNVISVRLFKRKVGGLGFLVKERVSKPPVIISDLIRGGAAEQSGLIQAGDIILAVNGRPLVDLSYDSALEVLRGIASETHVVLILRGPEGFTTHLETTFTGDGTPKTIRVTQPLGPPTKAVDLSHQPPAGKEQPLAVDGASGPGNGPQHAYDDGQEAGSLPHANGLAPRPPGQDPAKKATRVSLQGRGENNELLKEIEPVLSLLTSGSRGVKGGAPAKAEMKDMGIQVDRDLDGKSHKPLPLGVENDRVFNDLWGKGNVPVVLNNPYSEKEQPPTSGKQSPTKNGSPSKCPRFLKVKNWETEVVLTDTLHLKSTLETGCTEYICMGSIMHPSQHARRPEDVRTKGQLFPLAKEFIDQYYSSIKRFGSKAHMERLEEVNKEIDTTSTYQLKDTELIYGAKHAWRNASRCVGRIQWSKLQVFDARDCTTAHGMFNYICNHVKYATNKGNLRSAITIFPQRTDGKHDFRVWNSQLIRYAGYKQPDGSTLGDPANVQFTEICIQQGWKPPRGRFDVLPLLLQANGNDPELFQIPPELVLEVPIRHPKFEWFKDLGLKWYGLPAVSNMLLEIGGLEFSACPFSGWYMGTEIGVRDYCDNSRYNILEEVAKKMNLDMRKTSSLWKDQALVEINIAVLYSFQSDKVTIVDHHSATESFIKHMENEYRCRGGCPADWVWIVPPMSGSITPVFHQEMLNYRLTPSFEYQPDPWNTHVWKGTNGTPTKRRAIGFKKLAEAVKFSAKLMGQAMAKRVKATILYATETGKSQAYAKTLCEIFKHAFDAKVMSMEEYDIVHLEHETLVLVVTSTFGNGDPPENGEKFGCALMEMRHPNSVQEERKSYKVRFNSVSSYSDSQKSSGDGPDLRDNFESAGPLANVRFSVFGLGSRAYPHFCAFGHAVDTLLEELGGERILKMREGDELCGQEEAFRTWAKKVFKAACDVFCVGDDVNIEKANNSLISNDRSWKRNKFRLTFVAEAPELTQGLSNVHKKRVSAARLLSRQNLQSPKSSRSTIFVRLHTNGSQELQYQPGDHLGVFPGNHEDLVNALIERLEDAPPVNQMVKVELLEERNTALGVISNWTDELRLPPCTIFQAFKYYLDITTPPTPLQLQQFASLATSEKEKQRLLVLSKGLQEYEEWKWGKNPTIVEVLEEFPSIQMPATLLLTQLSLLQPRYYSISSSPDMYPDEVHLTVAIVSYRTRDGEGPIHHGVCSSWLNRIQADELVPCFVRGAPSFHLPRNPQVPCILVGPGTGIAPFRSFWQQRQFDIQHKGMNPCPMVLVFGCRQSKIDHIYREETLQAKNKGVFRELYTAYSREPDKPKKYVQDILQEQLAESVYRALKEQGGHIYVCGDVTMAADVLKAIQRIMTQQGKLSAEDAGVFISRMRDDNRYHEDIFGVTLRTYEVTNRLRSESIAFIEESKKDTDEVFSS

Nitric oxide synthase 3 = target: T1, Nitric oxide synthase 3 (Homo sapiens, UniProt P29474); test: Inhibitory activity against human Endothelial nitric oxide synthase
T1 sequence (P29474 whole entry): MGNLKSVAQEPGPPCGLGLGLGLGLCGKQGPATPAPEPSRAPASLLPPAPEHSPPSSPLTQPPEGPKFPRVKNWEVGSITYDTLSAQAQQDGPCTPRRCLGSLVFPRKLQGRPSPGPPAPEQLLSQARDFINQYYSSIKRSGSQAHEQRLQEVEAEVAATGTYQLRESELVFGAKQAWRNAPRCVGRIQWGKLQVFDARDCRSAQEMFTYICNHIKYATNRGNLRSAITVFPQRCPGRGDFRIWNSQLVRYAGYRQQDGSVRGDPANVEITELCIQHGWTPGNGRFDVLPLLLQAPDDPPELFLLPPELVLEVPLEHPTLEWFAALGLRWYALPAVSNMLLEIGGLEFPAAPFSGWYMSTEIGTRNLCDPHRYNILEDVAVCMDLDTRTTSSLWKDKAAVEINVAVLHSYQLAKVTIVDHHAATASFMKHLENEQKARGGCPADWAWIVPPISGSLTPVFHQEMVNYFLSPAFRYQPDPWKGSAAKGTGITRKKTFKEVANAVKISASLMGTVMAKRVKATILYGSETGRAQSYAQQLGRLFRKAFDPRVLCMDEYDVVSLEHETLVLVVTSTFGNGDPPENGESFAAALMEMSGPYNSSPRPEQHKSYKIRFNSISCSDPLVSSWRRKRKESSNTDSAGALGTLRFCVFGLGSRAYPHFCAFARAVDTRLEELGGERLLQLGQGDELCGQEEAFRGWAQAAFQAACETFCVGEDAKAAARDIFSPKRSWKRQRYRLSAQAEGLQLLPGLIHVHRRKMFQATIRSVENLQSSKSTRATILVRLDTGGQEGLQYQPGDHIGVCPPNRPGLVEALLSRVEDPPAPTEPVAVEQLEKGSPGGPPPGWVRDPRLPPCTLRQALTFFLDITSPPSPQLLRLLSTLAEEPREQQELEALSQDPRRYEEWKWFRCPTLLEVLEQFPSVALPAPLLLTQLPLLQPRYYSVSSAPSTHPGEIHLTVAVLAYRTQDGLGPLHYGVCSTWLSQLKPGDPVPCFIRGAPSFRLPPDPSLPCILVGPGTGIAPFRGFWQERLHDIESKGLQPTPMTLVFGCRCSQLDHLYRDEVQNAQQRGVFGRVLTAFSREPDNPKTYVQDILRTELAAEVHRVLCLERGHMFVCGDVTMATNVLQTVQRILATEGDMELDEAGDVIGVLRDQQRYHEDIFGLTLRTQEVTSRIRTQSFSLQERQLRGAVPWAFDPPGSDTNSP
In short: (§2)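 Recombinant human enzymes expressed in Sf9 cells by baculovirus and partially purified on DEAE-Sepharose from soluble extracts. Assay in 50 mM Tris pH 7.6 with BSA, DTT, CaCl2, FAD, tetrahydrobiopterin, NADPH, 30 µM final L-arginine with L-[2,3-3H]arginine. Endothelial form also given 40 nM calmodulin. 15 min at 37 °C, stopped with EGTA buffer. [3H]citrulline isolated on cation exchange and counted. IC50 from eight concentrations, at least duplicate.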

[2] = target: Nitric oxide synthase, inducible (Homo sapiens, UniProt P35228); test: Inhibitory activity against human inducible nitric oxide synthase; in short: as §2
Nitric oxide synthase, inducible, sequence (P35228 whole entry): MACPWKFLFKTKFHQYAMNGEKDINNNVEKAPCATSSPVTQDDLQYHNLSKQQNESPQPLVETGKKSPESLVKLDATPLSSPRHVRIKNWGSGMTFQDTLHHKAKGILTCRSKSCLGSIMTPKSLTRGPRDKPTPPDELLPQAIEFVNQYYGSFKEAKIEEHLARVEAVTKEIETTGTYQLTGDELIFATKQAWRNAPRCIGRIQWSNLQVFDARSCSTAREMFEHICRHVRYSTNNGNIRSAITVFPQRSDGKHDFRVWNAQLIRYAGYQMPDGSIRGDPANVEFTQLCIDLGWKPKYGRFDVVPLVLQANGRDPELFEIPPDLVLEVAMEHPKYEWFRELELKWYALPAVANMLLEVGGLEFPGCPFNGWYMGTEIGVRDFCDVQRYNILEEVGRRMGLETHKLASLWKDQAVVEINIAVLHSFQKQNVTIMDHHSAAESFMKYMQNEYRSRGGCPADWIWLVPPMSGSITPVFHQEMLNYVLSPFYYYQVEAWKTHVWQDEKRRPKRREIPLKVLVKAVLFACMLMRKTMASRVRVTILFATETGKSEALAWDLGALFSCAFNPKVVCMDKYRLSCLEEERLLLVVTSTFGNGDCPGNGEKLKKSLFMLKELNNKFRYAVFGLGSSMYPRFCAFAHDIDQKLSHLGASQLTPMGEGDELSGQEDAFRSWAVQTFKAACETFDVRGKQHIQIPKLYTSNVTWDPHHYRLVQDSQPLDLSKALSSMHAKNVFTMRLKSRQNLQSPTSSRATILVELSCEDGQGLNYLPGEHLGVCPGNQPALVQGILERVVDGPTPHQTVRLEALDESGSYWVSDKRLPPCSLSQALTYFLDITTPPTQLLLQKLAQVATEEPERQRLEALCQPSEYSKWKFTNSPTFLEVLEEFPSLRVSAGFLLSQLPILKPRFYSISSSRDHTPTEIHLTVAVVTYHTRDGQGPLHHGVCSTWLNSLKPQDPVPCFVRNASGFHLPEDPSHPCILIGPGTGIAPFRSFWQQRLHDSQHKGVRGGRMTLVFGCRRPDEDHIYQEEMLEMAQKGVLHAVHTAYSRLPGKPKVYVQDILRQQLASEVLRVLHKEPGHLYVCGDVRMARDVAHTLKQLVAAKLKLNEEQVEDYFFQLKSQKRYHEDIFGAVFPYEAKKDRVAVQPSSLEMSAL

[3] = Selectivity is defined as the ratio of the IC50(hecNOS) to IC50(hiNOS); in short: as §1

Structure (SMILES) | Selectivity [1] | IC50 (Nitric oxide synthase 1) [µM] | IC50 (Nitric oxide synthase 3) [µM] | IC50 [2] [µM] | Selectivity [3]
NC1=NCCCN1 | 0.7 | 17 | 87 | 25 | 3.5
NC1=NCCCCC1 | 1.8 | 3.5 | 16 | 2 | 8
NC1=NCCCCCC1 |  | 10 | 59 | 10 | 
N=C1CCCCN1 |  |  | 4.7 | 1 | 
NC1=NCCCO1 | 2.1 | 3.7 | 8.2 | 1.8 | 4.6
CC(=N)NCCCC[C@H](N)C(=O)O [L-NIL] | 13 | 61 | 138 | 4.6 | 30
NC1=NCCC1 | 0.8 | 20 | 93 | 26 | 3.6
NC1=NCCCS1 | 1.1 | 3.2 | 7.1 | 2.9 | 2.4
N=C1CCCCCCCN1 |  | 6.8 | 90 | 9.8 | 
N/C1=N/CCCCCCC1 | 0.7 |  |  |  | 9.2
N/C1=N/CCCCCC1 | 1 |  |  |  | 5.9
